Calls of active or inactive are those of the source. The calls are words filed in the database; no cut-off is given here.
Key:
Pseudomonas aeruginosa [1] = test: Antibacterial activity against Pseudomonas aeruginosa PAO1 assessed as growth inhibition at 87.5 uM; assay type: functional; details: read-out: GI
Staphylococcus aureus = test: Antibacterial activity against methicillin-resistant Staphylococcus aureus 01A1095 assessed as growth inhibition at 350 uM after 19 hrs; assay type: functional
Outline: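 Strain 01A1095 optical-density viability assay in caMH broth at 1980 CFU/well. Compounds were in DMSO (final 1.75%) and added before the bacteria. Plates were incubated at 37°C until OD620 reached 0.7-0.8, cooled 30 min and read at 620 nm. Vehicle served as the uninhibited-growth control and ciprofloxacin at 500 µg/mL as the kill control in internal control wells.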

Pseudomonas aeruginosa [2] = test: Antibacterial activity against Pseudomonas aeruginosa PAO1; assay type: functional, organism-based
[3] = Selectivity ratio of antimicrobial activity for Pseudomonas aeruginosa PAO1 over methicillin-resistant Staphylococcus aureus 01A1095; assay type: functional
Pseudomonas aeruginosa [4] = test: Antibacterial activity against Pseudomonas aeruginosa PAO1 assessed as growth inhibition at 175 uM; assay type: functional; details: read-out: GI
Pseudomonas aeruginosa [5] = test: Antibacterial activity against Pseudomonas aeruginosa PAO1 assessed as growth inhibition at 350 uM; assay type: functional, organism-based

Row | Structure (SMILES) | growth inhibition (GI) (Staphylococcus aureus) | growth inhibition (GI) (Pseudomonas aeruginosa [5]) | also measured
1 | COc1cc2c3c(cc4cc(O)c(O)cc4c3c1O)[N+](C)(C)CC2 | inactive |  | inhibition of growth at 87.5 µM (Pseudomonas aeruginosa [1]): 59%
2 | O=C([O-])C(F)(F)F.Oc1cc2c(cc1O)[C@@H]1c3ccc(O)c(O)c3C[C@H]3Cc4cc(O)c(O)cc4[N+]31CC2 (some centres undefined) |  |  | IC50 (Pseudomonas aeruginosa [2]): 9.8 µM; MIC (Pseudomonas aeruginosa [2]): 35 µM; inhibition of growth at 350 µM (Staphylococcus aureus; 01A1095, 19 h, read-out: GI): 55%; Selectivity ratio [3]: 36
3 | COc1cc2c3c(c1O)-c1cc(O)c(O)cc1CC3[N+](C)(C)CC2 (racemic) | inactive |  | inhibition of growth at 175 µM (Pseudomonas aeruginosa [4]): 59%
4 | COc1cc2c(cc1O)C(Cc1ccc(O)c(O)c1)[N+](C)(C)CC2 (racemic) | inactive | inactive | 
5 | COc1cc2c(cc1O)C(Cc1ccc(O)cc1)[N+](C)(C)CC2 (racemic) | inactive | inactive | 
6 | C[N+]1(C)CCc2cc(O)c(O)cc2C1Cc1ccc(O)c(O)c1 (racemic) | inactive | inactive | 
